Published values of several laboratories.
Protocols differ between the studies behind these lines.
Target: Calcium/calmodulin-dependent protein kinase type IV (CAMK4, Homo sapiens, UniProt Q16566)
Sequence (Q16566 1-473, as in one of the studies): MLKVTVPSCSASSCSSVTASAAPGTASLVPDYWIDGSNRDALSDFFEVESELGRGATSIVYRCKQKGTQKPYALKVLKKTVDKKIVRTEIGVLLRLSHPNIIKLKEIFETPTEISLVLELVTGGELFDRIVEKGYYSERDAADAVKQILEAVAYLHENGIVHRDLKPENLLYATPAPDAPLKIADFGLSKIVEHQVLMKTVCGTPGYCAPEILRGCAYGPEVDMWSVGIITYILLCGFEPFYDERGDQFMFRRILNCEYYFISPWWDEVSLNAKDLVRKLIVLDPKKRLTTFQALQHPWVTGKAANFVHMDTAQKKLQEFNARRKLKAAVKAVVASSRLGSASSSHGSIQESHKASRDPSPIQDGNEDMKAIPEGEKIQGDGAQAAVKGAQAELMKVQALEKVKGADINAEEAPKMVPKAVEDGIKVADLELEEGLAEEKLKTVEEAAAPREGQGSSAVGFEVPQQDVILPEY

SMILES | assay | setting | endpoint | value
N#CC1c2c([nH]c3c(Cl)c(Cl)ccc23)C(=O)NC12CCCCC2 (racemic) | thermal stability, DSF | 10 µM | ΔTm | 0.6 °C
CCN(CC)CCNC(=O)c1c(C)[nH]c(/C=C2\C(=O)Nc3ccc(F)cc32)c1C | enzyme activity, inhibitor | 10 µM | inhibition | 87%
CC/C(=N\NC(=O)NCc1cccc(O)c1)c1ccc(O)c(C)c1O | enzyme activity, inhibitor | 0.1 µM | inhibition | 1.3%
Cc1c[nH]c2nccc(Oc3c(F)cc(Nc4cc(Cl)nc(N)n4)cc3F)c12 | cell-free assay, competition with immobilised ligand | 0.1 µM | remaining binding | 100%
CNC(=O)c1cc(Oc2ccc(NC(=O)Nc3ccc(Cl)c(C(F)(F)F)c3)cc2)ccn1 | enzyme activity, inhibitor | 10 µM | inhibition | 10%
Cn1c2c(c3ccc(Cl)c(Cl)c31)C(C#N)C1(CCNCC1)NC2=O (racemic) | thermal stability, DSF | 10 µM | ΔTm | -0.1 °C
Cc1ncc([N+](=O)[O-])n1C(=NO)c1ccccc1C(F)(F)F | enzyme activity, inhibitor | 10 µM | inhibition | 27.6%
CCc1ccccc1C(=O)Nc1n[nH]c2c(C)c(F)c(C3C(C#N)=C(C)N(C)C(C)=C3C#N)cc12 | cell-free assay, competition with immobilised ligand | 1 µM | remaining binding | 56%
Clc1ccc(Nc2nnc(Cc3ccncc3)c3ccccc23)cc1 | cell-free assay | 0.5 µM | remaining signal | 93.4%
O=C(O)[C@H]1[C@H](Cn2nnc3ccccc3c2=O)CC[C@@H]1C(=O)c1ccc(OCCC2CCOCC2)cc1 | cell-free assay, competition with immobilised ligand | 1 µM | remaining binding | 78%
Cc1ccc(Nc2nccc(N(C)c3ccc4c(C)n(C)nc4c3)n2)cc1S(N)(=O)=O | cell-free assay, inhibitor | 0.5 µM | remaining signal | 95.9%
CN(C)C1CCN(CC#Cc2nn(C3CCCC3)c3nc(NCc4ccccc4)ncc23)C1 (stereo not drawn) | enzyme activity, inhibitor, FRET | 0.1 µM | inhibition | 4%
COc1cccc(CNC(=O)c2nc3scc(COCc4ccc(C(=O)O)cc4)c3c(=O)[nH]2)c1 | cell-free assay, competition with immobilised ligand | 1 µM | remaining binding | 100%
Cn1c2c(c3ccc(Cl)c(Cl)c31)C(C#N)C(C)(C)NC2=O (stereo not drawn) | thermal stability, DSF | 10 µM | ΔTm | 0.1 °C
Cc1sc(C(=O)NC2COC2)cc1-n1cc(NC(=O)Nc2c(F)cccc2Cl)cn1 | enzyme activity, inhibitor | 10 µM | remaining activity | 98.5%
COc1cc2c(N3CCN(C(=O)Nc4ccc(OC(C)C)cc4)CC3)ncnc2cc1OCCCN1CCCCC1 | cell-free assay | 0.5 µM | remaining signal | 99.3%
Cn1c2c(Cl)c(Cl)ccc2c2cc[nH]c(=O)c21 | thermal stability, DSF | 10 µM | ΔTm | 0.4 °C

SMILES | assay | setting | endpoint | value
COc1cc2c(Nc3ccc(Br)cc3F)ncnc2cc1OCC1CCN(C)CC1 | cell-free assay | 0.5 µM | remaining signal | 101%
Cc1ccc(NC(=O)c2ccc(C)c(C(F)(F)F)c2)cc1C#Cc1nn(C2CCC(O)CC2)c2ncnc(N)c12 (stereo not drawn) | cell-free assay | 10 µM | remaining signal | 93%
Cn1c2c(c3ccc(Cl)c(Cl)c31)C(C#N)C1(CCN(C(=O)OC(C)(C)C)CC1)NC2=O (racemic) | thermal stability, DSF | 10 µM | ΔTm | -0.3 °C
CC(=O)c1c(NS(C)(=O)=O)c2cc(-c3ccc(Cl)cc3)c(-c3ccc(Cl)cc3Cl)nc2n(C)c1=O | cell-free assay, competition with immobilised ligand | 1 µM | remaining binding | 100%
CN1CCC2(CC1)NC(=O)c1c(c3ccc(Cl)c(Cl)c3n1C)C2C#N (racemic) | thermal stability, DSF | 10 µM | ΔTm | -0.2 °C
COc1cc2ncnc(Nc3ccc(Oc4ccccc4)c(C)c3C)c2cc1OC | enzyme activity, inhibitor | 1 µM | inhibition | -2%
Nc1ncnc2occ(-c3ccc(NC(=O)Nc4cc(C(F)(F)F)ccc4F)cc3)c12 | cell-free assay, inhibitor | 20 µM | remaining signal | 1.5%
CC(C)c1ccc(NC(=O)c2cccs2)c(-c2nc3ccccc3[nH]c2=O)c1 | enzyme activity, inhibitor | 1 µM | activity vs control | 116%
O=C(Nc1cnn(-c2csc(C(=O)NC3COC3)c2)c1)Nc1ccccc1Cl | enzyme activity, inhibitor | 5 µM | remaining activity | 114%
CC1=C(C#N)C(c2ccc3c(c2)c(NC(=O)c2ccccc2C)nn3C)C(C#N)=C(C)N1 | cell-free assay, competition with immobilised ligand | 1 µM | remaining binding | 70%
N#CCCc1ccc2c(c1)-c1[nH]c3ccc([N+](=O)[O-])cc3c1CC(=O)N2 | cell-free assay | 0.5 µM | remaining signal | 98.4%
CC1(C)NC(=O)c2[nH]c3c(Cl)c(Cl)ccc3c2C1C#N (stereo not drawn) | thermal stability, DSF | 10 µM | ΔTm | -0.1 °C
O=C(NS(=O)(=O)c1ccc(NCC2CCOCC2)c([N+](=O)[O-])c1)c1ccc(N2CCN(Cc3ccc(C(F)(F)F)cc3-c3ccc(Cl)cc3)CC2)cc1Oc1cnc2[nH]ccc2c1 | cell-free assay, competition with immobilised ligand | 1 µM | remaining binding | 100%
CCCOc1ccc(OC)c(F)c1C(=O)c1ccc(C(=O)N[C@@H]2CNC[C@H]2NC(=O)c2ccc3[nH]ncc3c2)cc1 | enzyme activity, inhibitor | 10 µM | remaining activity | 95%
O=C(NCc1ncc(C(F)(F)F)cc1Cl)c1ccc2c(c1)C1(CCS(=O)(=O)CC1)[C@H](C1CC1)N2S(=O)(=O)c1ccc(F)cc1 | cell-free assay, competition with immobilised ligand | 1 µM | remaining binding | 86%
CNc1cccc2cc(C(=O)Nc3ccc(C(=O)O)cc3)c(=O)[nH]c12 | enzyme activity, inhibitor | 10 µM | inhibition | 11%
